Results as given in ChEMBL document CHEMBL1145399, “Design, synthesis, and pharmacology of novel 7-substituted 3,4-dihydro-2H-1,2,4-benzothiadiazine 1,1-dioxides as positive allosteric modulators of AMPA receptors” (J Med Chem, 2007).
pEC50: −log10 of the molar value.

Tests used:
[1] = tested on: Oocyte; experiment: Activity at Wistar rat cortex AMPA receptor expressed in Xenopus laevis oocytes assessed as maximum increase of (S)-AMPA-induced current; type: cell-based
Summary of the method: (§1)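 Two-electrode voltage clamp on Xenopus oocytes injected with rat cortex poly(A+) mRNA. Current is evoked by (S)-AMPA at 10 µM with drug co-applied. Compounds alone were checked on the holding current. Mean ± SEM, n ≥ 2–3.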

[2] = tested on: Oocyte; experiment: Activity at Wistar rat cortex AMPA receptor expressed in Xenopus laevis oocytes assessed as 2-fold increase of (S)-AMPA-induced current; type: cell-based; summary of the method: as §1
[3] = tested on: Oocyte; experiment: Activity at Wistar rat cortex AMPA receptor expressed in Xenopus laevis oocytes assessed as 5-fold increase of (S)-AMPA-induced current; type: cell-based; summary of the method: as §1
[4] = tested on: Hippocampus; experiment: Increase in (S)-AMPA-stimulated [3H]noradrenaline release in Wistar rat hippocampus at 30 uM relative to control; type: functional
Summary of the method: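 Rat hippocampal slices preloaded with [³H]-noradrenaline. Release is stimulated by (S)-AMPA, with drug at 30 µM. Drug alone was compared with basal DMSO control release. Result is the % increase in AMPA-evoked release.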

[5] = Activity at Wistar rat cortex AMPA receptor expressed in Xenopus laevis oocytes assessed as effect on (S)-AMPA-induced current; type: cell-based; conditions: Oocyte; summary of the method: as §1

SMILES	Activity [1]	Activity [2]	Activity [3]	Activity [4]	pEC50 [5]
CCN1CNS(=O)(=O)c2ccccc21	> 1800%	14 µM	38 µM	–	–
CN1CNS(=O)(=O)c2cc(N)ccc21	–	> 300 µM	> 300 µM	–	–
CN1CN(C)S(=O)(=O)c2cc(Cl)ccc21	> 1900%	7 µM	17 µM	–	–
CCN1CN(C)S(=O)(=O)c2cc(Cl)ccc21	> 1100%	21 µM	64 µM	–	–
CN1C=NS(=O)(=O)c2cc(Cl)ccc21	–	> 1000 µM	> 1000 µM	–	–
CCN1C=NS(=O)(=O)c2cc(C)ccc21	> 300%	300 µM	> 1000 µM	–	–
CN1CNS(=O)(=O)c2cc(Cl)ccc21	1740%	6 µM	18 µM	–	–
CCN1CNS(=O)(=O)c2cc(N)ccc21	–	> 300 µM	> 300 µM	–	–
CCN1CNS(=O)(=O)c2cc(C(=O)OC)ccc21	–	> 100 µM	> 100 µM	–	–
CC1Nc2ccc(Cl)cc2S(=O)(=O)N1 (centres undefined)	> 700%	134 µM	509 µM	–	–
CCN1CNS(=O)(=O)c2cc(OC)ccc21	> 600%	68 µM	190 µM	–	–
CN1CNS(=O)(=O)c2cc([N+](=O)[O-])ccc21	> 1400%	11 µM	26 µM	–	–
NS(=O)(=O)c1cc2c(cc1Cl)NC(C1CC3C=CC1C3)NS2(=O)=O (centres undefined) [CYCLOTHIAZIDE]	844%	1.6 µM	9.8 µM	73%	5.15
CN1CN(C)S(=O)(=O)c2ccccc21	> 1700%	37 µM	127 µM	–	–
CCN1C=NS(=O)(=O)c2cc(Cl)ccc21	> 400%	400 µM	> 1000 µM	–	–
CCN1CNS(=O)(=O)c2cc(C)ccc21	> 1300%	25 µM	95 µM	–	–
CCN1CNS(=O)(=O)c2cc(C(F)(F)F)ccc21	–	> 300 µM	> 300 µM	–	–
CCN1CNS(=O)(=O)c2cc([N+](=O)[O-])ccc21	> 1000%	16 µM	45 µM	–	–
CCN1CNS(=O)(=O)c2cc(Br)ccc21	> 1100%	29 µM	78 µM	–	–
CCN1CNS(=O)(=O)c2cc(C(=O)Oc3ccccc3)ccc21	> 600%	32 µM	180 µM	–	–
O=S1(=O)N[C@H]2CCCN2c2ccccc21	1260%	24.6 µM	78.2 µM	0%	3.89
CCN1CNS(=O)(=O)c2cc(I)ccc21	> 400%	95 µM	–	–	–
CN1C=NS(=O)(=O)c2ccccc21	–	450 µM	> 1000 µM	–	–
CCN1CNS(=O)(=O)c2cc(C(=O)O)ccc21	–	> 100 µM	> 100 µM	–	–
Cc1ccc2c(c1)S(=O)(=O)NCN2C	> 3000%	21 µM	47 µM	–	–
CCN1CNS(=O)(=O)c2cc(NC(C)=O)ccc21	–	> 300 µM	> 300 µM	–	–
CN1CNS(=O)(=O)c2ccccc21	> 1900%	22 µM	46 µM	–	–
Cc1ccc2c(c1)S(=O)(=O)N=CN2C	> 600%	320 µM	650 µM	–	–
